Reference: ChEMBL document CHEMBL2434891, “Design, synthesis, and in vitro cancer cell growth inhibition evaluation and antimalarial testing of trioxanes installed in cyclic 2-enoate substructures” (Eur J Med Chem, 2013)
Values after ≈ are worked out from the molar mass of the structure shown.

Key:
[1] = Cytotoxicity against human HBC4 cells after 72 hrs by SRB assay; assay type: functional; conditions: HBC4, 72 h
LOX IMVI = experiment: Cytotoxicity against human LOXIMVI cells after 72 hrs by SRB assay; assay type: functional
MKN-74 = experiment: Cytotoxicity against human MKN74 cells after 72 hrs by SRB assay; assay type: functional; conditions: MKN-74, 72 h
HCT-116 = experiment: Cytotoxicity against human HCT116 cells after 72 hrs by SRB assay; assay type: functional, cell-based; conditions: HCT-116, 72 h
Outline: (§1)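 Adherent cells grown at 37 °C and 5% CO2. Seeded at 1×10^4/well 24 h before dosing, then 72 h at 10–0.01 µg/mL final. Fixed with cold 50% TCA, stained with 0.4% SRB, dye extracted in 10 mM Tris, read at 540 nm.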

ACHN = experiment: Cytotoxicity against human ACHN cells after 72 hrs by SRB assay; assay type: functional
HT-29 = experiment: Cytotoxicity against human HT-29 cells after 72 hrs by SRB assay; assay type: functional; conditions: HT-29, 72 h
MDA-MB-231 = experiment: Cytotoxicity against human MDA-MB-231 cells after 72 hrs by SRB assay; assay type: functional; conditions: MDA-MB-231, 72 h
MKN-45 = experiment: Cytotoxicity against human MKN45 cells after 72 hrs by SRB assay; assay type: functional; conditions: MKN-45, 72 h
[2] = Cytotoxicity against human HBC5 cells after 72 hrs by SRB assay; assay type: functional; conditions: HBC5, 72 h
[3] = Cytotoxicity against human BSY1 cells after 72 hrs by SRB assay; assay type: functional; conditions: BSY-1, 72 h
PC-3 = experiment: Cytotoxicity against human PC3 cells after 72 hrs by SRB assay; assay type: functional; conditions: PC-3, 72 h
SNB-75 = experiment: Cytotoxicity against human SNB75 cells after 72 hrs by SRB assay; assay type: functional; conditions: SNB-75, 72 h
BALB/3T3 = experiment: Cytotoxicity against mouse BALB/3T3 cells after 72 hrs by SRB assay; assay type: cell-based; conditions: BALB/3T3, 72 h
Outline: as §1, with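 “CO2. A549 and HCT116 were in RPMI 1640/OptiMEM (50:50) with 5% FBS; BALB/3T3 in Dulbecco medium with 10% FBS and pyruvate.” for “CO2.”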

L6 = experiment: Cytotoxicity against rat L6 cells after 70 hrs by alamar blue assay; conditions: L6, 70 h
Plasmodium falciparum = experiment: Antimalarial activity against erythrocytic stage of Plasmodium falciparum NF54 infected in RBC after 48 hrs by [3H]-hypoxanthine incorporation assay; assay type: functional, organism-based
[4] = read-out: LC50 (the source's name)
[5] = read-out: pLC50 (the source's name) (converted)

## COc1ccc(C2O[C@]34CC(c5cccc(OC)c5)OC(=O)C3=C[C@@]2(C)OO4)cc1 (stereo not given in full)
[1]
  TGI: 13 µM
[1]; read-out: GI50
  GI50: 3.7 µM
[1]; [4]
  CC50: 38 µM
LOX IMVI
  TGI: 9 µM
LOX IMVI; read-out: GI50
  GI50: 1 µM
LOX IMVI; [4]
  CC50: 7.5 µM
MKN-74
  TGI: 37 µM
MKN-74; read-out: GI50
  GI50: 14 µM
MKN-74; [4]
  CC50: 96 µM
HCT-116
  TGI: 13 µM
HCT-116; read-out: GI50
  GI50: 3.4 µM
HCT-116; [4]
  CC50: 70 µM
ACHN
  TGI: 29 µM
ACHN; read-out: GI50
  GI50: 15 µM
ACHN; [4]
  CC50: 56 µM
HT-29
  TGI: 27 µM
HT-29; read-out: GI50
  GI50: 5.2 µM
HT-29; [4]
  CC50: 100 µM
MDA-MB-231
  TGI: 18 µM
MDA-MB-231; read-out: GI50
  GI50: 5.4 µM
MDA-MB-231; [4]
  CC50: 51 µM
MKN-45
  TGI: 30 µM
MKN-45; read-out: GI50
  GI50: 16 µM
MKN-45; [4]
  CC50: 57 µM
[2]
  TGI: 4.1 µM
[2]; read-out: GI50
  GI50: 1.9 µM
[2]; [4]
  CC50: 8.8 µM
[3]
  TGI: 17 µM
[3]; read-out: GI50
  GI50: 5 µM
[3]; [4]
  CC50: 46 µM
PC-3
  TGI: 27 µM
PC-3; read-out: GI50
  GI50: 13 µM
PC-3; [4]
  CC50: 56 µM
SNB-75
  TGI: 28 µM
SNB-75; read-out: GI50
  GI50: 12 µM
SNB-75; [4]
  CC50: 64 µM

## COc1ccc(C2O[C@]34CC(c5cccc(Cl)c5)OC(=O)C3=C[C@@]2(C)OO4)cc1 (stereo not given in full)
BALB/3T3
  IC50: 8.97 µM
[1]
  TGI: 24 µM
[1]; read-out: GI50
  GI50: 11 µM
[1]; [4]
  CC50: 54 µM
[1]; read-out: pGI50 (converted)
  GI50: 3.72 µM
[1]; [5]
  CC50: 38 µM
LOX IMVI
  TGI: 12 µM
LOX IMVI; read-out: GI50
  GI50: 3.1 µM
LOX IMVI; [4]
  CC50: 60 µM
LOX IMVI; read-out: pGI50 (converted)
  GI50: 2.04 µM
LOX IMVI; [5]
  CC50: 7.59 µM
MKN-74
  TGI: 44 µM
MKN-74; read-out: GI50
  GI50: 15 µM
MKN-74; [4]
  CC50: 100 µM
MKN-74; read-out: pGI50 (converted)
  GI50: 14.1 µM
MKN-74; [5]
  CC50: 95.5 µM
HCT-116
  IC50: 7.67 µM
  TGI: 20 µM
HCT-116; read-out: GI50
  GI50: 4.1 µM
HCT-116; [4]
  CC50: 100 µM
HCT-116; read-out: pGI50 (converted)
  GI50: 3.39 µM
HCT-116; [5]
  CC50: 70.8 µM
ACHN
  TGI: 29 µM
ACHN; read-out: GI50
  GI50: 16 µM
ACHN; [4]
  CC50: 55 µM
ACHN; read-out: pGI50 (converted)
  GI50: 15.5 µM
ACHN; [5]
  CC50: 56.2 µM
HT-29
  TGI: 48 µM
HT-29; read-out: GI50
  GI50: 15 µM
HT-29; [4]
  CC50: 100 µM
HT-29; read-out: pGI50 (converted)
  GI50: 5.25 µM
HT-29; read-out: pLC50 (converted)
  CC50: > 100 µM
MDA-MB-231
  TGI: 26 µM
MDA-MB-231; read-out: GI50
  GI50: 12 µM
MDA-MB-231; [4]
  CC50: 58 µM
MDA-MB-231; read-out: pGI50 (converted)
  GI50: 5.37 µM
MDA-MB-231; [5]
  CC50: 51.3 µM
MKN-45
  TGI: 31 µM
MKN-45; read-out: GI50
  GI50: 14 µM
MKN-45; [4]
  CC50: 68 µM
MKN-45; read-out: pGI50 (converted)
  GI50: 15.5 µM
MKN-45; [5]
  CC50: 57.5 µM
[2]
  TGI: 8 µM
[2]; read-out: GI50
  GI50: 2.4 µM
[2]; [4]
  CC50: 44 µM
[2]; read-out: pGI50 (converted)
  GI50: 1.95 µM
[2]; [5]
  CC50: 8.71 µM
L6
  IC50: 0.46 µg/mL (≈ 1.11 µM)
[3]
  TGI: 26 µM
[3]; read-out: GI50
  GI50: 12 µM
[3]; [4]
  CC50: 57 µM
[3]; read-out: pGI50 (converted)
  GI50: 5.01 µM
[3]; [5]
  CC50: 46.8 µM
Plasmodium falciparum
  IC50: 1.38 µg/mL (≈ 3.33 µM)
PC-3
  TGI: 28 µM
PC-3; read-out: GI50
  GI50: 15 µM
PC-3; [4]
  CC50: 55 µM
PC-3; read-out: pGI50 (converted)
  GI50: 13.2 µM
PC-3; [5]
  CC50: 56.2 µM
SNB-75
  TGI: 28 µM
SNB-75; read-out: GI50
  GI50: 12 µM
SNB-75; [4]
  CC50: 67 µM
SNB-75; read-out: pGI50 (converted)
  GI50: 12.3 µM
SNB-75; [5]
  CC50: 63.1 µM
